Paper PMC4658283 (Toxicology, 2015)
Structures can show the parent of a compound that is named as a salt.

Columns and labels:
Format in all cases: in vivo, rat
[1] = PCB 95 and OH-PCB tissue levels by GC-ECD
How it was run: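 Killed 4 h after last injection (~28 h post-PCB). Tissues homogenized with diatomaceous earth and extracted over Florisil. OH-PCBs analysed as methylated derivatives; splitless injection at 280°C; PCB 204 internal standard.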

CYP2B protein = experiment: Western blot analysis of CYP2B protein in liver and cortex microsomes; conditions: liver microsomes; 7 d exposure
[2] = Enantioselective analysis of PCB 95 in tissues; conditions: both experimental groups
[3] = both experimental groups dosed with PCB 95

SMILES | detection of OH-PCB metabolite in blood and liver [1, 3] | other results
COc1c(Cl)cc(Cl)c(-c2cc(Cl)ccc2Cl)c1Cl [3-103, 3-Methoxy-2,2′,4,5′,6-pentachlorobiphenyl] | detected | –
COc1c(Cl)c(Cl)c(-c2cc(Cl)ccc2Cl)c(Cl)c1OC [4,5-95, 4,5-dimethoxy-2,2′,3,5′,6-pentachlorobiphenyl] | detected | –
Oc1cc(Cl)c(-c2cc(Cl)ccc2Cl)c(Cl)c1Cl [4-95, 2,2′,3,5′,6-pentachlorobiphenyl-4-ol] | detected | –
Oc1cc(Cl)c(-c2c(Cl)ccc(Cl)c2Cl)cc1Cl [4′-95] | detected | –
Oc1cc(Cl)c(Cl)c(-c2cc(Cl)ccc2Cl)c1Cl [5-95, 2,2′,3,5′,6-pentachlorobiphenyl-5-ol] | detected | detection of metabolite in adipose tissue [1, 3]: detected as a minor metabolite
CN1CCC[C@H]1c1cccnc1 [Nicotine, (−)-Nicotine hydrogen tartrate salt, reference compound] | – | effect of nicotine co-exposure on levels of the parent compound PCB 95 in tissues ([1]; nicotine 1 mg/kg/d s.c. 7 d plus PCB 95 6 mg/kg/d p.o., cortex, cerebellum, adipose, blood, liver, muscle): no effect
Clc1ccc(Cl)c(-c2c(Cl)ccc(Cl)c2Cl)c1 [PCB 95, 2,2′,3,5′,6-Pentachlorobiphenyl] | – | hepatic CYP2B protein levels relative to vehicle controls (densitometry, normalized to GAPDH) (CYP2B protein): neither nicotine nor PCB 95 alone changed hepatic CYP2B levels; rank order of tissue EF values for PCB 95 [2]: blood (sample pooled across experimental groups) > liver > muscle (samples pooled within experimental groups) > cortex > adipose
